Laboratory results: ChEMBL document CHEMBL2429802, “Cytotoxic oxepinochromenone and flavonoids from the flower buds of Rosa rugosa” (J Nat Prod, 2013)

Experiments:
Format in all cases: functional, cell-based
NB-4 = assay: Cytotoxicity against human NB4 cells assessed as growth inhibition after 72 hrs by MTT assay; conditions: NB-4, 72 h
How it was run: (§1)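 2500 cells per well seeded in MEM medium and incubated 24 h. Medium then replaced with fresh medium containing compound at 100 to 1.5625 μM (six 2-fold dilutions). OD595 read after MTT on control wells at 0 and 72 h and on treated wells at 72 h. IC50 taken as the concentration inhibiting 50% of cell growth. Paclitaxel served as positive control.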

MCF7 = assay: Cytotoxicity against human MCF7 cells assessed as growth inhibition after 72 hrs by MTT assay; conditions: MCF7, 72 h; how it was run: as §1
PC-3 = assay: Cytotoxicity against human PC3 cells assessed as growth inhibition after 72 hrs by MTT assay; conditions: PC-3, 72 h; how it was run: as §1
[1] = Cytotoxicity against human SH-SY5Y cells assessed as growth inhibition after 72 hrs by MTT assay; how it was run: as §1
A549 = assay: Cytotoxicity against human A549 cells assessed as growth inhibition after 72 hrs by MTT assay; conditions: A549, 72 h; how it was run: as §1

SMILES	IC50 (NB-4) [µM]	IC50 (MCF7) [µM]	IC50 (PC-3) [µM]	IC50 [1] [µM]	IC50 (A549) [µM]
COc1ccc2c(c1CCO)O[C@@H](c1ccc(O)cc1O)CC2	> 10	> 10	> 10	> 10	> 10
COc1cc2c(=O)cc(-c3ccc(O)c(O)c3)oc2c(C(C)=O)c1OC	3.6	2.8	8.4	4.3	1.2
COC(=O)c1cc(O)cc2oc(-c3ccc(OC)cc3)cc(=O)c12	2.2	2.3	4.8	2.5	6.7
O=C(OC[C@H]1O[C@@H](Oc2c(-c3ccc(O)cc3)oc3cc(O)cc(O)c3c2=O)[C@H](O)[C@@H](O)[C@@H]1O)c1ccc(O)cc1	4.7	7.3	> 10	8.2	> 10
COc1cc2c(cc1OC)[C@@H](O)[C@H](c1ccc(O)cc1)CO2	> 10	> 10	> 10	> 10	> 10
COc1ccc([C@@H]2COc3cc(OC)c(O)cc3[C@H]2O)cc1	> 10	> 10	> 10	> 10	> 10
COc1c(O)ccc(C/C=C/c2ccc3c(c2)OCO3)c1OC	> 10	> 10	> 10	> 10	> 10
COc1cc(/C=C/Cc2ccc(O)c(OC)c2OC)cc2c1OCO2	> 10	> 10	> 10	> 10	> 10
COC(=O)[C@@]1(O)c2c(oc(-c3ccc(O)cc3)cc2=O)OC=C[C@@H]1O	> 10	> 10	6.8	> 10	7.2
CC(=O)O[C@H]1C(=O)[C@@]2(C)[C@H]([C@H](OC(=O)c3ccccc3)[C@]3(O)C[C@H](OC(=O)[C@H](O)[C@@H](NC(=O)c4ccccc4)c4ccccc4)C(C)=C1C3(C)C)[C@]1(OC(C)=O)CO[C@@H]1C[C@@H]2O [PACLITAXEL]	–	–	–	0.2	–
